Laboratory results taken from ChEMBL document CHEMBL1149110, “Identification of 2-[2-[2-(5-bromo-2- methoxyphenyl)-ethyl]-3-fluorophenyl]-4,5-dihydro-1H-imidazole (ML00253764), a small molecule melanocortin 4 receptor antagonist that effectively reduces tumor-induced weight loss in a mouse model” (J Med Chem, 2004).

Target: Melanocortin receptor 4 (Mus musculus, UniProt P56450)
Assay: Competition binding affinity at mice melanocortin 4 receptor using [125I][NDP]-R-MSH as radioligand in a membrane filtration assay
Format: cell membranes
How it was run: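 Membrane filtration competition binding at MC4R with 125I-[NDP]-α-MSH as radioligand. Values are averages of at least three measurements, reported ± SD.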

Melanocortin receptor 4, sequence (P56450 whole entry): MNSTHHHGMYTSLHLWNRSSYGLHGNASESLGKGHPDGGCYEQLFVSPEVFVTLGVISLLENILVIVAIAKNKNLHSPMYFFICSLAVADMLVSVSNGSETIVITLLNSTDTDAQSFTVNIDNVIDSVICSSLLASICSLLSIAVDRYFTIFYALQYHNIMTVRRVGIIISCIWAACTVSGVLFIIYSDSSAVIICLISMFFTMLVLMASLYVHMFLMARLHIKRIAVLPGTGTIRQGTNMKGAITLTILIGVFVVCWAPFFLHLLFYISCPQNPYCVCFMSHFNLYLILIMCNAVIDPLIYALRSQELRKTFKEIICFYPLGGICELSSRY

Compound	Ki [nM]
COc1ccc(Br)cc1CCc1ccccc1C1=NCCCN1	220
COc1ccc(Br)cc1CCc1ccccc1C1=NCCN1	39
Fc1cccc(F)c1CSc1ccccc1C1=NCCCN1	15800
COc1ccc(Br)cc1CCc1c(F)cccc1C1=NCCN1	160

Now from value to compound:

Ki [nM]	Compound
2200	Clc1cc(CSc2ccccc2C2=NCCCN2)c(Cl)s1
2700	Fc1cccc(Cl)c1CSc1ccccc1C1=NCCCN1
67	COc1ccc(Br)cc1CSc1ccccc1C1=NCCCN1

Species: Mus musculus
Assay: Functional antagonism measured by inhibition of cAMP production induced by [NDP]-R-MSH in a whole cell assay in mice
How it was run: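 Whole-cell functional assay measuring inhibition of cAMP production stimulated by [NDP]-α-MSH. Values are averages of at least three measurements, reported ± SD.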

IC50 [nM]	Compound
280	COc1ccc(Br)cc1CCc1ccccc1C1=NCCCN1
450	COc1ccc(Br)cc1CCc1ccccc1C1=NCCN1
270	COc1ccc(Br)cc1CSc1ccccc1C1=NCCCN1
